According to ChEMBL document CHEMBL2321648, “Structure-based discovery of pyrazolobenzothiazine derivatives as inhibitors of hepatitis C virus replication” (J Med Chem, 2013):

How the values were obtained:
[1] = Cytotoxicity against human HuH5.2 cells by MTS assay; assay type: cell-based, Huh-5-2
Hepatitis C virus [2] = assay: Antiviral activity against Hepatitis C virus subtype 1b infected in human HuH5.2 cells assessed as inhibition of virus-induced cytopathic effect; assay type: functional, organism-based, Hepacivirus hominis; conditions: genotype 1b, Huh-5-2
Procedure, shortened: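 Eight-step 1:2 dilution series, 72 h at 37 °C. Cells lysed and luciferase luminescence read, expressed as % of untreated controls. EC50 taken from the dose-response curve, means ± SD of at least three independent experiments.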

Hepatitis C virus [3] = assay: Inhibition of N-terminal His-tagged recombinant Hepatitis C virus subtype 1b NS5B Cdelta21 RNA dependent RNA polymerase expressed in Escherichia coli at 50 uM by liquid scintillation counting analysis
Procedure, shortened: (§1)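 N-His-tagged NS5BCΔ21 (NIH1b), purified from E. coli DH5α on Ni-NTA, 100 ng per reaction. Reaction stopped with cold TCA/pyrophosphate, products filter-precipitated and scintillation-counted. Compound tested at 50 µM, activity relative to DMSO control.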

[4] = Selectivity index, ratio of CC50 for human HuH5.2 cells to EC50 for Hepatitis C virus subtype 1b; assay type: toxicity; conditions: read-out: Ratio CC50/EC50
Procedure, shortened: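 Ratio of CC50 (MTS, 72 h) to EC50 (luciferase replicon read-out), both measured in parallel in Huh 5-2 replicon cells.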

Hepatitis C virus [5] = assay: Binding affinity to Hepatitis C virus (isolate Con1) NS5B […] by surface plasmon resonance analysis; set-up: species or system Hepacivirus hominis
Hepatitis C virus [6] = assay: Inhibition of N-terminal His-tagged recombinant Hepatitis C virus subtype 1b NS5B Cdelta21 RNA dependent RNA polymerase expressed in Escherichia coli by liquid scintillation counting analysis
Procedure, shortened: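 Dose-response with 8–12 concentrations, in duplicate in two independent experiments. IC50 obtained by nonlinear regression, means ± SD.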

Hepatitis C virus [7] = assay: Inhibition of N-terminal His-tagged recombinant Hepatitis C virus subtype 1b N-terminal His-tagged expressed in Escherichia coli at 50 uM by liquid scintillation counting analysis relative to control; procedure, shortened: as §1
Hepatitis C virus [8] = assay: Inhibition of N-terminal His-tagged recombinant Hepatitis C virus subtype 1b N-terminal His-tagged expressed in Escherichia coli at non-toxic concentration by liquid scintillation counting analysis relative to control
Procedure, shortened: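 Recombinant NS5B genotype 1b (NIH1b) was His-tagged, C-terminally truncated by 21 residues, expressed in E. coli DH5α and purified on Ni-NTA. Products were TCA-precipitated on filters and counted by scintillation relative to the DMSO control. Compounds were screened at 50 µM.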

Hepatitis C virus [9] = assay: Antiviral activity against Hepatitis C virus subtype 1b infected in human Huh-9-13 cells assessed as inhibition of virus-induced cytopathic effect; assay type: functional, organism-based, Hepacivirus hominis; conditions: genotype 1b

Row | Structure (SMILES) | EC50 (Hepatitis C virus [2]) [µM] | inhibition at 50 µM (Hepatitis C virus [3]) [%] | inhibition at 50 µM (Hepatitis C virus [7]) [%] | further results
1 | CS(=O)(=O)Nc1ccc(NC(=O)c2nn(-c3ccccc3)c3c2NS(=O)(=O)c2ccccc2-3)cc1 | 14 |  |  | CC50 [1]: > 239 µM
2 | CS(=O)(=O)Nc1ccc(NC(=O)c2nn(-c3cccc([N+](=O)[O-])c3)c3c2NS(=O)(=O)c2ccccc2-3)cc1 | > 220 | 33.7 |  | selectivity ratio [4]: ≥ 1; CC50 [1]: > 220 µM; EC90 (Hepatitis C virus [2]): > 220 µM; Kd (Hepatitis C virus [5]): 14 µM
3 | CS(=O)(=O)Nc1ccc(NC(=O)c2nn(-c3ccccc3[N+](=O)[O-])c3c2NS(=O)(=O)c2ccccc2-3)cc1 | 17.8 |  |  | CC50 [1]: > 220 µM
4 | CS(=O)(=O)Nc1ccc(NC(=O)c2nn(-c3ccc([N+](=O)[O-])cc3)c3c2NS(=O)(=O)c2ccccc2-3)cc1 | 7.9 |  |  | IC50 (Hepatitis C virus [6]): 7.7 µM
5 | CN1c2c(C(=O)Nc3ccc(NS(C)(=O)=O)cc3)nn(-c3cccc(N)c3)c2-c2ccccc2S1(=O)=O | 9.2 | 45.8 | 45.8 | 
6 | CN1c2c(C(=O)Nc3ccc(NS(C)(=O)=O)cc3)nn(-c3ccccc3N)c2-c2ccccc2S1(=O)=O | 26 |  |  | 
7 | CN1c2c(C(=O)Nc3ccc(NS(C)(=O)=O)cc3)nn(-c3ccc(N)cc3)c2-c2ccccc2S1(=O)=O | 12 |  |  | 
8 | CN1c2c(C(=O)Nc3ccc(N)cc3)nn(-c3cccc(F)c3)c2-c2ccccc2S1(=O)=O | 19 | 31.5 | 31.5 | 
9 | CN1c2c(C(=O)Oc3ccc(NS(C)(=O)=O)cc3)nn(-c3cccc(F)c3)c2-c2ccccc2S1(=O)=O | 88 | 21.4 | 21 | 
10 | COC(=O)c1nn(-c2cccc(F)c2)c2c1N(C)S(=O)(=O)c1ccccc1-2 | 172 | 10.6 | 11 | inhibition (INH) (Hepatitis C virus [8]): 40%
11 | CN1c2c(C(=O)Nc3ccc(NS(C)(=O)=O)cc3)nn(-c3cccc(F)c3)c2-c2ccccc2S1(=O)=O | 7.5 |  |  | EC50 (Hepatitis C virus [9]): 3.6 µM
12 | CN1c2c(C(=O)Nc3ccc(NS(C)(=O)=O)cc3)nn(-c3ccccc3F)c2-c2ccccc2S1(=O)=O | 6.4 |  |  | 
13 | CN1c2c(C(=O)Nc3ccc(NS(C)(=O)=O)cc3)nn(-c3ccc(F)cc3)c2-c2ccccc2S1(=O)=O | 23 |  |  | 
